# Test results published in ChEMBL document CHEMBL1240504, “Synthesis of substituted thieno[2,3-d]pyrimidine-2,4-dithiones and their S-glycoside analogues as potential antiviral and antibacterial agents” (Eur J Med Chem, 2010).
# Experiments:
# Staphylococcus aureus [1] = assay: Antibacterial activity against Staphylococcus aureus MTCC 1144 at 64 mg/ml after 16 hrs by disk diffusion test; assay type: functional; conditions: MTCC 1144, 16 h, read-out: IZ
# In short: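 Disk diffusion (zone of inhibition). Bacterial isolate spread evenly over an agar plate. A filter disk carrying a known amount of compound was placed on the surface and the compound left to diffuse. The inhibition zone in the lawn was read after 16 h incubation.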
# Escherichia coli [2] = assay: Antibacterial activity against Escherichia coli MTCC 41 after 12 to 16 hrs by turbidity assay; assay type: functional
# In short: (§1)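 Broth dilution MIC in LB broth. Tubes inoculated, incubated 12–16 h and scored by eye for turbidity (growth) versus clear (no growth).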
# [3] = Therapeutic index, ratio of IC50 for human CEM cells to EC50 for HIV1; assay type: cell-based, CCRF-CEM; conditions: read-out: Ratio IC50/EC50
# In short: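 CEM T4 lymphocytes, with or without HIV-1, were incubated with serially diluted compounds (DMSO solution diluted 1:100 in medium; 1:200 final dilution after cells and virus were added) at 37 °C in 5% CO2 for 6 days. Controls were untreated and AZT-treated. Read-out was XTT formazan, measured spectrophotometrically plus microscopy. EC50 is 50% protection from cytopathic effect; IC50 is 50% growth inhibition in uninfected cultures.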
# [4] = tested on: Human immunodeficiency virus 1; assay: Antiviral activity against HIV1 infected in human CEM cells assessed as protection against virus-induced cytopathic effect after 6 days by XTT assay; assay type: functional, organism-based; conditions: Human immunodeficiency virus 1, CCRF-CEM, 144 h
# In short: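 CEM T4 lymphocytes received serially diluted compounds (DMSO stock diluted 1:100 in medium, 1:200 final dilution), then HIV-1. Incubated 6 days at 37 °C, 5% CO2. Formazan read spectrophotometrically after XTT, with microscopic check for viable cells. EC50 is the concentration giving 50% protection against the HIV cytopathic effect. AZT-treated wells served as positive control.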
# Staphylococcus aureus [5] = assay: Antibacterial activity against Staphylococcus aureus MTCC 1144 after 12 to 16 hrs by turbidity assay; assay type: functional; in short: as §1
# Escherichia coli [6] = assay: Antibacterial activity against Escherichia coli MTCC 41 at 64 mg/ml after 16 hrs by disk diffusion test; assay type: functional; parameters: dose or concentration left out as unconfirmed; conditions: MTCC 41, 16 h, read-out: IZ
# CCRF-CEM = assay: Cytotoxicity against […] human CEM cells after 6 days by XTT assay; assay type: cell-based; conditions: 144 h
# In short: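 Uninfected CEM cultures given serial compound dilutions (DMSO, 1:200 final dilution). Incubated 6 days at 37 °C, 5% CO2, then read by XTT formazan. IC50 is the molar concentration causing 50% inhibition of cell growth.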
# Pseudomonas putida [7] = assay: Antibacterial activity against ampicillin-resistant Pseudomonas putida MTCC 1072 at 128 mg/ml after 16 hrs by disk diffusion test; assay type: functional; parameters: dose or concentration left out as unconfirmed; conditions: MTCC 1072, 16 h, read-out: IZ
# Human alphaherpesvirus 1 [8] = assay: Antiviral activity against HSV1 infected in african green monkey Vero cells after 6 hrs by plaque reduction assay; assay type: functional; parameters: scale not given: the % may be the effect or the level left
# In short: (§2)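 Modified plaque reduction in 96-well trays with no thickening overlay. Compounds dissolved in DMSO and diluted into medium, then serially diluted and added in triplicate to confluent Vero monolayers. Titred HSV-1 added in medium with 10% calf serum. Incubated 6 h at 37 °C, 5% CO2. Cells fixed with 3.7% formaldehyde and examined visually. The end-point concentration was taken from the dilution series.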
# Vero = assay: Cytotoxicity against african green monkey Vero cells assessed as loss of monolayer present around the plaques; assay type: cell-based; conditions: Chlorocebus sabaeus
# In short: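 Vero monolayers in serial-dilution trays with HSV-1, run in triplicate, 6 h at 37 °C, 5% CO2. Cells fixed with 3.7% formaldehyde and examined visually. IC50 is the concentration giving about 50% loss of the monolayer around HSV-1 plaques.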
# Pseudomonas putida [9] = assay: Antibacterial activity against ampicillin-resistant Pseudomonas putida MTCC 1072 after 12 to 16 hrs by turbidity assay; assay type: functional; in short: as §1
# Escherichia coli [10] = assay: Antibacterial activity against Escherichia coli MTCC 41 at 128 mg/ml after 16 hrs by disk diffusion test; assay type: functional; parameters: dose or concentration left out as unconfirmed; conditions: MTCC 41, 16 h, read-out: IZ
# Staphylococcus aureus [11] = assay: Antibacterial activity against Staphylococcus aureus MTCC 1144 at 128 mg/ml after 16 hrs by disk diffusion test; assay type: functional; parameters: dose or concentration left out as unconfirmed; conditions: MTCC 1144, 16 h, read-out: IZ
# Pseudomonas putida [12] = assay: Antibacterial activity against ampicillin-resistant Pseudomonas putida MTCC 1072 at 64 mg/ml after 16 hrs by disk diffusion test; assay type: functional; parameters: dose or concentration left out as unconfirmed; conditions: MTCC 1072, 16 h, read-out: IZ
# Human alphaherpesvirus 1 [13] = assay: Antiviral activity against HSV1 infected in african green monkey Vero cells assessed as minimum antiviral concentration after 6 hrs; assay type: functional; in short: as §2
SMILES,zone of inhibition at 64000 µg/mL (Staphylococcus aureus [1]) [mm],MIC (Escherichia coli [2]) [µg/mL],selectivity ratio [3],EC50 [4] [µM],MIC (Staphylococcus aureus [5]) [µg/mL],zone of inhibition (Escherichia coli [6]) [mm],IC50 (CCRF-CEM) [µM],zone of inhibition (Pseudomonas putida [7]) [mm],Activity (Human alphaherpesvirus 1 [8]) [%],IC50 (Vero) [µM],MIC (Pseudomonas putida [9]) [µg/mL],zone of inhibition (Escherichia coli [10]) [mm],zone of inhibition (Staphylococcus aureus [11]) [mm],zone of inhibition (Pseudomonas putida [12]) [mm],MAC (Human alphaherpesvirus 1 [13]) [µM]
CC(=O)OC[C@H]1O[C@@H](Sc2nc3sc4c(c3c(=S)[nH]2)CCCC4)[C@@H](OC(C)=O)[C@@H]1OC(C)=O,> 3,64,> 1,> 100,64,> 3,> 100,> 3,0,1.39,128,> 3,> 3,< 1,
S=c1[nH]c(=S)c2c3c(sc2[nH]1)CCCCC3,> 2,64,> 19.1,> 100,> 128,> 3,5.25,> 3,0,0.09,128,> 3,> 2,> 2,
OC[C@H]1O[C@@H](Sc2nc3sc4c(c3c(=S)[nH]2)CCCCC4)[C@@H](O)[C@@H]1O,> 2,128,> 1,> 100,128,> 2,> 100,> 3,24,> 1.46,128,> 3,> 3,> 2,0.21
C[C@@]1(CO)[C@H](O)CC[C@@]2(C)[C@H]1CC[C@H]1C[C@@H]3C[C@@]12CC[C@]3(O)CO [APHIDICOLIN],,,,,,,,,100,0.58,,,,,0.02
CC(=O)c1nn(-c2ccc([N+](=O)[O-])cc2)c2nc3sc4c(c3c(=S)n12)CCCC4,> 2,64,,,> 128,> 3,,> 3,,,128,> 3,> 2,> 2,
CC(=O)OC[C@H]1O[C@@H](Sc2nc3sc4c(c3c(=S)[nH]2)CCCC4)[C@H](OC(C)=O)[C@@H](OC(C)=O)[C@@H]1OC(C)=O,< 1,> 128,> 1,> 100,> 128,< 1,> 100,> 2,0,0.56,> 128,> 2,< 1,> 2,
OC[C@H]1O[C@@H](Sc2nc3sc4c(c3c(=S)[nH]2)CCCC4)[C@H](O)[C@@H](O)[C@@H]1O,< 1,> 128,> 1,> 100,> 128,< 1,> 100,> 3,0,0.61,128,< 1,< 1,< 1,
CC(=O)c1nn(-c2ccc(Cl)cc2)c2nc3sc4c(c3c(=S)n12)CCCCC4,,,> 1,> 100,,,> 100,,0,0.07,,,,,
OC[C@H]1O[C@@H](Sc2nc3sc4c(c3c(=S)[nH]2)CCCCC4)[C@H](O)[C@@H](O)[C@H]1O,,,> 1,> 100,,,> 100,,0,0.38,,,,,
CCOC(=O)c1nn(-c2ccc(C)cc2)c2nc3sc4c(c3c(=S)n12)CCCC4,> 2,128,,,128,< 1,,> 3,,,128,> 3,> 3,< 1,
